Experimental data as given in article PMC7596007 (Cell, 2020).

Key:
NM2C^F490L variant = NM2C^F490L variant (Homo sapiens, UniProt Q7Z406, F490L); experiment: Actin-activated steady-state ATPase inhibition, NM2C F490L variant; type: biochemical; settings: expressed variant
Outline: (§1)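 Steady-state actin-activated ATPase measured by NADH-PK/LDH coupled assay at 25°C for 15 min. Buffer: 10 mM MOPS pH 7.0, 4 mM MgCl2, 2 mM β-mercaptoethanol, with 0.5 mM ATP, 25 μM F-actin, 1 mM PEP, 200 μM NADH and 2% PK/LDH. NADH decrease followed at 340 nm; activity taken from linear regression of absorbance over time. Inhibitor added at varied concentrations in DMSO (1% final).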

[1] = tested on: 23 human hormone nuclear receptors (HNR); experiment: SelectScreen Nuclear Receptor Profiling; type: binding; settings: 5 μM; 23 receptors
Outline: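 Outsourced SelectScreen binding profile on 23 human hormone nuclear receptors; test compound at 5 μM. Mean ± SEM, n = 2.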

[2] = tested on: skeletal myosin samples from m.soleus; experiment: Actin-activated ATPase inhibition, human m. soleus biopsy myosin; type: biochemical; settings: patient-derived biopsy; 28% fast isoforms
[3] = tested on: human adult dermal fibroblast (hDFa); experiment: CyQUANT LDH Cytotoxicity assay, dermal fibroblasts; type: cell-based; settings: 20 μM and 50 μM, 48 and 120 hours
Outline: (§2)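 LDH release (CyQUANT kit, per manufacturer) from human adult dermal and lung fibroblasts. Cells exposed to 20 or 50 μM test compound for 48 and 120 h.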

TA98 = experiment: Ames MPF reverse mutagenicity assay, TA98; type: cell-based, S.typhimurium; settings: absence and presence of rat liver S9 fraction
Outline: (§3)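 Ames MPF reverse mutagenicity run per kit instructions on Salmonella TA98 and TA100. Each strain tested without and with phenobarbital/β-naphthoflavone-induced rat liver S9 fraction.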

hERG potassium channel = hERG potassium channel (Homo sapiens, UniProt Q12809); experiment: Predictor hERG Fluorescence Polarization Assay; type: binding; settings: up to 5 μM
Outline: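 Outsourced hERG fluorescence-polarisation binding assay, test compound up to 5 μM. Mean ± SEM, n = 2.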

[4] = tested on: rat hindleg isometric force; experiment: Isometric force measurement of rat hindleg; type: in vivo
TA100 = experiment: Ames MPF reverse mutagenicity assay, TA100; type: cell-based, S.typhimurium; settings: absence and presence of rat liver S9 fraction
Outline: as §3

NM2A = NM2A (Homo sapiens, UniProt P35579); experiment: Actin-activated steady-state ATPase inhibition, NM2A; type: biochemical; settings: even at extremely high concentrations
Outline: as §1

484 kinases = experiment: SelectScreen Kinase Profiling panel; type: biochemical, human; settings: 5 μM
Outline: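 Outsourced SelectScreen panel of wild-type and common mutant human kinases; test compound at 5 μM. Mean ± SEM, n = 2.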

[5] = tested on: human adult lung (hLFa) fibroblast; experiment: CyQUANT LDH Cytotoxicity assay, lung fibroblasts; type: cell-based; settings: 20 μM and 50 μM, 48 and 120 hours
Outline: as §2

[6] = molecular target: human non-muscle myosin-2C (NM2C) (Homo sapiens, UniProt Q7Z406); experiment: Actin-activated steady-state ATPase inhibition, NM2C wild type; type: biochemical; settings: wild-type form
Outline: as §1

NM2B = NM2B (Homo sapiens, UniProt P35580); experiment: Actin-activated steady-state ATPase inhibition, NM2B; type: biochemical; settings: even at extremely high concentrations
Outline: as §1

[7] = molecular target: expressed human β-cardiac myosin (Homo sapiens, UniProt P12883); experiment: Actin-activated steady-state ATPase inhibition, expressed human β-cardiac myosin; type: biochemical
Outline: as §1

[8] = molecular target: β-cardiac myosin isolated from human heart left ventricle (Homo sapiens, UniProt P12883); experiment: Actin-activated ATPase inhibition, human heart left ventricle myosin; type: biochemical
Outline: as §1

[9] = Concentration measurement from tissue samples; type: in vivo; settings: rat
Outline: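 Male Wistar rats (200-250 g) dosed i.p. or orally, over-anaesthetised; tissues collected and frozen at −80°C. Extracts chloroform-dried, taken up in 50/50 water-acetonitrile, sonicated, centrifuged, then ultracentrifuged (60,000 rpm, 10°C, 60 min). HPLC-MS on RP-18 column, isocratic 50% H2O (0.1% TFA)/50% ACN (0.09% TFA), 0.5 ml/min. Quantified from 400 nm peak area against a calibration curve.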

[10] = tested on: spastic rats after pyramidal tract lesion; experiment: Spastic cerebral palsy rat model, cylinder assay; type: in vivo; settings: Rat-B and C, three and five hours after oral 20 mg/kg treatment
Caco-2 = Caco-2 permeability assay; type: in vitro ADME; settings: faster transfer in the absorptive direction over the excretive direction
Outline: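 Outsourced Caco-2 permeability, measured apical-to-basolateral and basolateral-to-apical, in the presence of two transporter inhibitors. Mean ± SD, n = 2.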

smooth muscle myosin-2 = smooth muscle myosin-2 (Gallus gallus, UniProt P10587); experiment: Actin-activated steady-state ATPase inhibition, smooth muscle myosin; type: biochemical, chicken; settings: even at extremely high concentrations
Outline: as §1

[11] = tested on: 186 different human G-protein-coupled-receptors (GPCRs); experiment: gpcrMAX panel; type: cell-based; settings: 5 μM; 186 GPCRs
Outline: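 gpcrMAX service panel of 186 human GPCRs from 60 families, read in both agonist and inhibition modes; test compound at 5 μM. Mean ± SEM, n = 2.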

[12] = tested on: skeletal myosin samples from m.vastus lateralis; experiment: Actin-activated ATPase inhibition, human m. vastus lateralis biopsy myosin; type: biochemical; settings: patient-derived biopsies; 56% fast isoforms
[13] = tested on: cardiovascular and respiratory functions of rats; experiment: Non-invasive measurement of cardiovascular and respiratory functions; type: in vivo; settings: rat
Outline: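 Anaesthetised rats had the neck trimmed for a size-matched collar sensor of a non-invasive pulse oximeter. Recorded heart rate, pulse distention (local blood flow), breath rate and oxygen saturation after test compound or SBECD vehicle. Monitored 60-600 min; maximal signal deflection taken; 1-4 animals per dose.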

[14] = tested on: spastic rats after pyramidal tract lesion; experiment: Spastic cerebral palsy rat model, open-field gait analysis; type: in vivo; settings: for ratio of left turns: Rat-A, 15% before
Outline: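 Spasticity induced in rats by stereotaxic injection of 15 μl ethanol into the left pyramidal tract (ML −0.8, AP −10, DV 9.7 mm from dura). Rats filmed for 15 min in an 80×80 cm open field with transparent floor, with deep-learning 3D paw tracking. Gait parameters Z-scored and run through PCA. Falls and cramps normalised to distance. Oral 15 or 20 mg/kg; recorded before and 1-21 h after dosing.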

[15] = molecular target: fast skeletal myosin-2 isoforms isolated from rabbit psoas muscle (Oryctolagus cuniculus, UniProt Q28641); experiment: Actin-activated steady-state ATPase inhibition, rabbit psoas skeletal myosin; type: biochemical
Outline: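 Rabbit psoas S1 made by α-chymotrypsin digestion (0.25 mg/ml, 10 min, 25°C), stopped with 3 mM PMSF, then purified on MonoS. Assayed by NADH-PK/LDH coupled ATPase at 25°C for 15 min: 0.5 mM ATP, 25 μM F-actin, 10 mM MOPS pH 7.0, 4 mM MgCl2. Rate read at 340 nm by linear regression; inhibitor at varied concentrations, 1% DMSO.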

[16] = molecular target: slow skeletal/β-cardiac myosin isolated from left ventricle of porcine heart (Sus scrofa, UniProt P79293); experiment: Actin-activated steady-state ATPase inhibition, porcine cardiac myosin; type: biochemical; settings: even at extremely high concentrations

Chain of expressed human β-cardiac myosin (P12883 85-778 limits assumed): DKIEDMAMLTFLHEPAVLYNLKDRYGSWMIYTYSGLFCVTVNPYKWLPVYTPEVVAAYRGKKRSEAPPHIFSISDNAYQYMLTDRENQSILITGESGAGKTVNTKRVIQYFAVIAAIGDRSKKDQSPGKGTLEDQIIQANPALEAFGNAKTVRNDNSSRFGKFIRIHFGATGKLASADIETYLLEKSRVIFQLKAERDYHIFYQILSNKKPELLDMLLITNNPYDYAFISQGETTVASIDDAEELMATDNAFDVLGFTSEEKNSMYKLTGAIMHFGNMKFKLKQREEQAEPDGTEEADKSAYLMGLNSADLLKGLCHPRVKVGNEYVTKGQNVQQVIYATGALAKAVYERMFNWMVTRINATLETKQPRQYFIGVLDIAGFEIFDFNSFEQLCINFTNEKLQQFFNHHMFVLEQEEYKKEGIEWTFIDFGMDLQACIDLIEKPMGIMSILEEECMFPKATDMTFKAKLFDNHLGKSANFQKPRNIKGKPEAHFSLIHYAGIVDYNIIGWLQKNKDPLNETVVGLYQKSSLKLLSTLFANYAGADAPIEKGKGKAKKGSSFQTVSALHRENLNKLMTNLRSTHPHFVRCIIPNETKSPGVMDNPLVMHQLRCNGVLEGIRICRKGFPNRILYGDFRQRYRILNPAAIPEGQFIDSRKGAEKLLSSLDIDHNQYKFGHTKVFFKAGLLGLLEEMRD
Chain of expressed human β-cardiac myosin (P08590 whole entry partner): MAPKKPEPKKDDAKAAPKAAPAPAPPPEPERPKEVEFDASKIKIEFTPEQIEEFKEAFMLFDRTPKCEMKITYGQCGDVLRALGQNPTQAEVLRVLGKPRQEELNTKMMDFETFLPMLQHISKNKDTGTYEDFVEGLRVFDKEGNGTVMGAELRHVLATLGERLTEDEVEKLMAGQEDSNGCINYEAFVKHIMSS
Chain of β-cardiac myosin isolated from human heart left ventricle (P12883 85-778 limits assumed): as the sequence (P12883 85-778 limits assumed) above
Chain of β-cardiac myosin isolated from human heart left ventricle (P08590 whole entry partner): as the sequence (P08590 whole entry partner) above
Chain of NM2A (P35579 1-775): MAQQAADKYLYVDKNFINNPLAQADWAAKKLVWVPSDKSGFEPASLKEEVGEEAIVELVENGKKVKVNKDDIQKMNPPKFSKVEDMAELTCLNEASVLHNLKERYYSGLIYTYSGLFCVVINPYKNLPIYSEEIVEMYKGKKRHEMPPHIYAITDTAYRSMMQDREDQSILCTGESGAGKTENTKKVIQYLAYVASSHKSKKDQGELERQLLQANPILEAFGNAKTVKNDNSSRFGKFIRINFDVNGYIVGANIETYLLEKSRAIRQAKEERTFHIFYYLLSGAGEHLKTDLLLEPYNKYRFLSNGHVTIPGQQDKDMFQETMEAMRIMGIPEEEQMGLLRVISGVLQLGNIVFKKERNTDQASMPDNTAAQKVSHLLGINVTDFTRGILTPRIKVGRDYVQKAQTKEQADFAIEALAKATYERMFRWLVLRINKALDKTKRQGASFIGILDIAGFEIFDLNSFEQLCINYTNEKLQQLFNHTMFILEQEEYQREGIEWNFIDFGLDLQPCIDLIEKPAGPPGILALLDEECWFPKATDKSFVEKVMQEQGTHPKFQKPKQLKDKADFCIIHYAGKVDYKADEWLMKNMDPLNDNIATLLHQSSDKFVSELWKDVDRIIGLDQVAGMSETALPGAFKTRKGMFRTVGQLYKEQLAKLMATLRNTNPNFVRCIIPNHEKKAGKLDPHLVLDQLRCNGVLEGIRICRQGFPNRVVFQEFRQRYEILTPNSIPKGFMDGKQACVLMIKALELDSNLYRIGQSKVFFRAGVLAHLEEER
Chain of smooth muscle myosin-2 (P10587 84-789 limits assumed): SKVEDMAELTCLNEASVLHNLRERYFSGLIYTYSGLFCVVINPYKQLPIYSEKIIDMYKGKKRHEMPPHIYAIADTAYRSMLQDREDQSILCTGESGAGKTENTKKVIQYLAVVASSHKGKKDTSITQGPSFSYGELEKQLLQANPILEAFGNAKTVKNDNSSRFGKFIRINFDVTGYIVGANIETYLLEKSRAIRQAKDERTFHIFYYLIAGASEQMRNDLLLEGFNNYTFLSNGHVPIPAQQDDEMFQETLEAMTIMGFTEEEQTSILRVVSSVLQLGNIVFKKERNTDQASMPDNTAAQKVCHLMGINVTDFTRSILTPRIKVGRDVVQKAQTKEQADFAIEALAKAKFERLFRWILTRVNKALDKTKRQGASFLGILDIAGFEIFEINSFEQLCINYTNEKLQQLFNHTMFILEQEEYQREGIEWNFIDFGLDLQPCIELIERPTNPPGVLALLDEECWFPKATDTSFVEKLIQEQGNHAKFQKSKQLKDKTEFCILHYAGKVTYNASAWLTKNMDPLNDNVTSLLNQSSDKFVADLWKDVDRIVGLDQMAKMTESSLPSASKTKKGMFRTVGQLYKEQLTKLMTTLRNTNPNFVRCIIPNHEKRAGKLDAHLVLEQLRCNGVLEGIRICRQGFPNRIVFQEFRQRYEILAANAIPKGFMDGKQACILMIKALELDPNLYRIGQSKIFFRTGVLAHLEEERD
Chain of smooth muscle myosin-2 (P02607 whole entry partner): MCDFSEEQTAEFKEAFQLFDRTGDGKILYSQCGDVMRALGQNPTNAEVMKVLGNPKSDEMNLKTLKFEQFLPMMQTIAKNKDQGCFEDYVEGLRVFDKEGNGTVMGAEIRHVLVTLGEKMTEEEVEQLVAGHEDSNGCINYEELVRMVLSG
Chain of hERG potassium channel (Q12809 whole entry): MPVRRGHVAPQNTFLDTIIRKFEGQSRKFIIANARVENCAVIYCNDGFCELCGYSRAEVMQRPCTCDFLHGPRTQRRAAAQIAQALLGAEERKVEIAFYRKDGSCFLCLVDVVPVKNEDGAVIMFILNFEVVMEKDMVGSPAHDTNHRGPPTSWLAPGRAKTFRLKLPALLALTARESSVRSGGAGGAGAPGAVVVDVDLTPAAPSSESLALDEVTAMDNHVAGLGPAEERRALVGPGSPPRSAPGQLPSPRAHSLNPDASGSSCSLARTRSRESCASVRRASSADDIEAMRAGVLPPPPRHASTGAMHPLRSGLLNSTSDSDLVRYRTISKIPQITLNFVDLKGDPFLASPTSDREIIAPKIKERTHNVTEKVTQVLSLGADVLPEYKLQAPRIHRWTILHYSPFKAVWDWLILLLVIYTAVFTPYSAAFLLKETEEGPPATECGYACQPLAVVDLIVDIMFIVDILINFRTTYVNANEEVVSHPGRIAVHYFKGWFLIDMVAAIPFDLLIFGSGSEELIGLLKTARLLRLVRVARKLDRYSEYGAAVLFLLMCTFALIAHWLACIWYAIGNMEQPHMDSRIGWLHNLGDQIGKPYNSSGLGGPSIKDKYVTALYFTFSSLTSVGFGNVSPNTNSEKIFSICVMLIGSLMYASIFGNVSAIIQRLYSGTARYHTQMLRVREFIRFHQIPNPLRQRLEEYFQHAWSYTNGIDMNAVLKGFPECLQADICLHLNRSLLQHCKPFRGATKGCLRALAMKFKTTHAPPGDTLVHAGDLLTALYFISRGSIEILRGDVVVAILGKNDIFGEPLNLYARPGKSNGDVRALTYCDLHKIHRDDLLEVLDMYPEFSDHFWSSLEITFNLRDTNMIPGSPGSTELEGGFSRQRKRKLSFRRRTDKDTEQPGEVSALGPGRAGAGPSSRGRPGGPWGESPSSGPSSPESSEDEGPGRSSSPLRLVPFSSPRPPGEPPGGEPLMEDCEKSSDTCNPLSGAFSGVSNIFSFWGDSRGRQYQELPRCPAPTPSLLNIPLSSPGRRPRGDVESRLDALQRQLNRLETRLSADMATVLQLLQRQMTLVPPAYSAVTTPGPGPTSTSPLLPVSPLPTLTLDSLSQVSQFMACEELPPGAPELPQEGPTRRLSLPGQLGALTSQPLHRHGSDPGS
Chain of human non-muscle myosin-2C (NM2C) (Q7Z406 1-799): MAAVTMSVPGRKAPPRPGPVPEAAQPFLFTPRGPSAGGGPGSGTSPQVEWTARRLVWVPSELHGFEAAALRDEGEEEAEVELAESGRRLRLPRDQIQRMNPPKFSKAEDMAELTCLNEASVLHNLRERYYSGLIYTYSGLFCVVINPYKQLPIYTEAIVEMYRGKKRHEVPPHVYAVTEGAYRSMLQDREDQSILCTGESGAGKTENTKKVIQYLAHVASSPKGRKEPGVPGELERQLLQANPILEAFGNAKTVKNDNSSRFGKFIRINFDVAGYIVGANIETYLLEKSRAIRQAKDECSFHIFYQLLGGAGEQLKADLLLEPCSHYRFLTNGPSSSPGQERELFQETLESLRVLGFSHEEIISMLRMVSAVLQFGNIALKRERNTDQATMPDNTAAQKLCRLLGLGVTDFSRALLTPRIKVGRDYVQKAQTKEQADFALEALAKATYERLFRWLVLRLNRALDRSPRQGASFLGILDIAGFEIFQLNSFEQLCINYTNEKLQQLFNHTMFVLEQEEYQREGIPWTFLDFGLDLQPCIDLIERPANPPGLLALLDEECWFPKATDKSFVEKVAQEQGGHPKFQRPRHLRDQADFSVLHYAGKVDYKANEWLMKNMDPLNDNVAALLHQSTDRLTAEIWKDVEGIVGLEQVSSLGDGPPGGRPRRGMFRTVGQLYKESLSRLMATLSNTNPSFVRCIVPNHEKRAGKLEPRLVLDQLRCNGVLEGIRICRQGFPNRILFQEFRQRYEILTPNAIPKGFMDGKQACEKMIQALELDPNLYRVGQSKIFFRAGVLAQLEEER
Chain of NM2C^F490L variant (Q7Z406 1-799 F490L): as the sequence (Q7Z406 1-799) above, with F490L counted along it

SMILES: Cc1cc2c(s1)N=C1N(c3ccc(N4CCOCC4)cc3)CC[C@@]1(O)C2=O [MPH-220]
- ATPase sensitivity of NM2C F490L variant (NM2C^F490L variant): became sensitive
- effect on hormone nuclear receptors [1]: remained unaffected
- ATPase inhibition of m.soleus myosin sample [2]: 29%
- cytotoxicity (LDH) [3]: not toxic
- mutagenicity, frameshift (TA98) (TA98): Lack of mutagenicity
- hERG potassium channel inhibition (hERG potassium channel): did not observe inhibition
- isometric force decrease τi.p. ([4]; 18 mg/kg, intraperitoneal injection in 200 μl DMSO, anesthetized rats): 34 min
- leg phase before force decrease, corresponding to absorption ([4]; 18 mg/kg, oral in 30% SBECD): 17 min
- isometric force decrease τp.o. ([4]; 18 mg/kg, orally through gavage tube in 30% SBECD, anesthetized rats): 53 min
- persistence of decreased force ([4]; rat hindleg, oral treatment): more than 10 hours
- mutagenicity, base-pair substitution (TA100) (TA100): Lack of mutagenicity
- ATPase activity inhibition of NM2A (NM2A): did not inhibit
- kinase inhibition (484 kinases): ≤ 20%
- cytotoxicity (LDH) [5]: not toxic
- ATPase activity inhibition of NM2C [6]: not inhibited
- ATPase activity inhibition of NM2B (NM2B): did not inhibit
- ATPase activity inhibition of expressed human β-cardiac myosin [7]: essentially unaffected
- ATPase inhibition of human heart left ventricle β-cardiac myosin (in words) [8]: unaffected
- concentration in the diaphragm [9]: much lower compared to other striated muscle samples
- concentration in the liver [9]: only temporarily elevated
- concentration in target muscles relative to the inhibitory constant [IC50] ([9]; after 3 hours): 10 fold
- elimination from blood and other tissues ([9]; after 3 hours): completely eliminated
- concentration in cardiac tissue ([9]; high doses (up to 130 mg/kg)): 3 to 7 µM
- accumulation in skeletal muscle samples over other tissues ([9]; versus brain, heart, kidney and blood): few-fold accumulation
- standing up in the cylinder, wall touches with both forepaws [10]: same number of events as their healthy littermates
- Caco-2 permeability (Caco-2): highly permeable
- ATPase activity inhibition of smooth muscle myosin-2 (smooth muscle myosin-2): did not inhibit
- GPCR inhibition or activation [11]: ≤ 30%
- ATPase inhibition of m.vastus lateralis myosin sample [12]: 70%
- effect on cardiovascular and respiratory functions ([13]; 18 mg/kg): neither 13 mg/kg MPH-188 (H) nor 18 mg/kg MPH-220 (I) had any significant effect
- cardiac and respiratory functions versus excipient control ([13]; 10-hour experiments under anesthesia): neither cardiac nor respiratory functions differed significantly
- maximum decrease in heart rate and blood flow parameters ([13]; 10-hour-long anesthesia): ≤ 25%
- cardiac function ([13]; concentration range effective in force relaxation): not perturbed
- ratio of left turns ([14]; 40 minutes after 15 mg/kg treatment): 38%
- ratio of left turns ([14]; three hours after 15 mg/kg treatment): 51%
- relative frequency of random falling and spontaneous cramping ([14]; Rat-C, 20 mg/kg, open field test): decreased drastically
- persistence of enhanced gait functions ([14]; Rat-D, 20 mg/kg): persistent for five hours
- PC1 scores (major gait component) ([14]; global PCA, 20 mg/kg oral): significantly decreased
- time of maximal effect on PC1 scores ([14]; global PCA, 20 mg/kg oral): 3 h
- ATPase inhibition of fast skeletal myosin (selectivity, in words) [15]: selective inhibition
- ATPase activity inhibition of cardiac myosin [16]: did not inhibit

SMILES: Cc1ccc2c(c1)C(=O)C1(O)CCN(c3ccccc3)C1=N2 (stereo not drawn) [blebbistatin, reference compound]
- ATPase activity inhibition of expressed human β-cardiac myosin [7]: completely blocked
- ATPase activity reduction of human cardiac myosin sample ([8]; human heart left ventricle): more than 90%
- ATPase inhibition of m.vastus lateralis myosin sample [12]: more than 90%

SMILES: Cc1ccc2c(c1)C(=O)[C@]1(O)CCN(c3ccc(N)cc3)C1=N2 [AmBleb, para-aminoblebbistatin, reference compound]
- time to death due to heart failure ([13]; 16 mg/kg): ≤ 15 min
